What was measured:
band 3 [1] = biological target: T1, band 3 (Homo sapiens, UniProt P02730); test: 36Cl exchange flux inhibition in red blood cells, Dixon plots; assay type: cell-based
T1 sequence (P02730 1-911): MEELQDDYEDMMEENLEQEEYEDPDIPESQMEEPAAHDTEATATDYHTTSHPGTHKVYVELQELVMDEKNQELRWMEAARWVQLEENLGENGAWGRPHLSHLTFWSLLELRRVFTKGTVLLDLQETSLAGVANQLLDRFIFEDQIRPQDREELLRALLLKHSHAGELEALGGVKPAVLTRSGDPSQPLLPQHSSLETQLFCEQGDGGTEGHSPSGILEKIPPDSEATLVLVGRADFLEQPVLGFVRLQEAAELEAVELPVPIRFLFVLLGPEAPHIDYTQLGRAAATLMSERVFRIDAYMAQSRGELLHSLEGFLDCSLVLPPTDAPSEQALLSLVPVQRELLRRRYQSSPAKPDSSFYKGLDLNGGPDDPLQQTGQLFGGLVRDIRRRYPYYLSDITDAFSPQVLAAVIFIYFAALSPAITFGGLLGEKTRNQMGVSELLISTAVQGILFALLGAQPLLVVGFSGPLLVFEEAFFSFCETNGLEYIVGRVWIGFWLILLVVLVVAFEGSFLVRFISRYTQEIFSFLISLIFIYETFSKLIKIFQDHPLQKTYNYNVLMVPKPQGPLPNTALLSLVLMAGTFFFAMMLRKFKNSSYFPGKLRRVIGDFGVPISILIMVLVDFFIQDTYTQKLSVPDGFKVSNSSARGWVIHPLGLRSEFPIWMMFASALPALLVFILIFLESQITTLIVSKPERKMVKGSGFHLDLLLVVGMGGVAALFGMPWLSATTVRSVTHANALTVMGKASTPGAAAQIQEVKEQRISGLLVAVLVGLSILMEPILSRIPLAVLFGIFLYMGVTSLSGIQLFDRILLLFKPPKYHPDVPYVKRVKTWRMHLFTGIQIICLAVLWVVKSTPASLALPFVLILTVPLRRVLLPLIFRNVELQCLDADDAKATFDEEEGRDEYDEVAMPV

band 3 [2] = biological target: T1, band 3; test: 125I iodide influx into red blood cells; assay type: cell-based
How it was run: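 Heparinised human blood was washed three times in 150 KH (150 mM KCl, 24 mM sucrose, 20 mM Hepes, pH 7.2 at 0°C), with white cells aspirated, then held at 50% hematocrit. DIDS-treated cells received a 2 mM DIDS stock. Media mixed sucrose, KCl and KI with 5 mM buffer. Above pHo 11, cells were nystatin-loaded to 300 mM Cl-, and CAPS-buffered media were used.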

Compound: O=S(=O)(O)CCCNC1CCCCC1 [CAPS, 3-[cyclohexylamino]-l-propanesulfonic acid]
- effect of buffer on anion transport or on KoI (band 3 [1]; pHo ~12, compared with data obtained without buffer): does not show any inhibitory effects

Compound: O=S(=O)(O)c1cc(N=C=S)ccc1C=Cc1ccc(N=C=S)cc1S(=O)(=O)O [DIDS, 4,4'-diisothiocyano-stilbene-2,2'-disulfonate]
- I- influx in DIDS-treated cells as % of value in control cells (band 3 [2]; all pH except 11.5): less than 10%
- DIDS-insensitive I- flux as % of control flux (band 3 [2]; pH 11.5, very scattered values): up to 25%

Compound: O=C(O)CC(O)(CC(=O)O)C(=O)O [citrate]
- type of inhibition of Cl- flux (Lineweaver-Burk plot) (band 3 [1]; 24 mM citrate, pHo 6.8, sucrose replacing Cl-): mixed inhibition
- y intercept of Dixon slope vs 1/[Clo] (citrate) (band 3 [1]; pHo 6.8): 0.00017 kg Hb·s·mmol-1·mM-1
- y intercept of Dixon slope vs 1/[Clo] (citrate) (band 3 [1]; pHo 8.0): 0.0001 kg Hb·s·mmol-1·mM-1

Source: publication PMC2219267 (The Journal of General Physiology, 1996)
